Bioassay records from PubChem BioAssay.
Sampled rows, rich in hits. Any-hit rate of the full collection: about 2.6%.
EP2 mod: EP2 receptor modulators, cAMP readout, primary screen, cell-based, HTRF cAMP, PGE2 stimulation; EP2-expressing cells, cAMP HTRF FRET, PGE2 co-stimulation; induction, % at 25 µM; Prostaglandin E2 receptor EP2 subtype (Homo sapiens), P43116; hit rate 0.83% among 260,000; AID 940, 2007;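 active means compounds whose cAMP rise, as percent of the full-agonist control response, exceeds 60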;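 further: rat C6 glioma line stably carrying human EP2 under a CMV promoter; the protocol text gives 20 µM as final concentration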
Target sequence (P43116 whole entry, looked up): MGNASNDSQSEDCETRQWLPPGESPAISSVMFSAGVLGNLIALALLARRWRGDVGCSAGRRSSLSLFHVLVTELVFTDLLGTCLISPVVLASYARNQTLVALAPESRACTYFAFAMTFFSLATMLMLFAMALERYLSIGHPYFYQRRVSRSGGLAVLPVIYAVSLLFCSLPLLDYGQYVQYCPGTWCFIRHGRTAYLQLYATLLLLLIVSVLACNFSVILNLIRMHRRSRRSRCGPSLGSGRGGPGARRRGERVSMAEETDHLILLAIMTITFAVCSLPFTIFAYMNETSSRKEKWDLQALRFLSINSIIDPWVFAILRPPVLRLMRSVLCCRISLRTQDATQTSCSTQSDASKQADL
MC4R antag cAMP: MC4R antagonists of cAMP signaling, primary screen, cell-based, TR-FRET, antagonist arm of biased-ligand search; AID 540295, 2011; Melanocortin receptor 4 (Homo sapiens), P32245; inhibition, % at 6.5 µM; hit rate 0.48% among 360,000; MC4R-expressing cells, MTII-stimulated cAMP, LANCE TR-FRET;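 active means inhibition above its plate's cutoff, the mean of tested wells on that plate plus 3 SD, cut at about 29% in these data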
Target sequence (P32245 whole entry, looked up): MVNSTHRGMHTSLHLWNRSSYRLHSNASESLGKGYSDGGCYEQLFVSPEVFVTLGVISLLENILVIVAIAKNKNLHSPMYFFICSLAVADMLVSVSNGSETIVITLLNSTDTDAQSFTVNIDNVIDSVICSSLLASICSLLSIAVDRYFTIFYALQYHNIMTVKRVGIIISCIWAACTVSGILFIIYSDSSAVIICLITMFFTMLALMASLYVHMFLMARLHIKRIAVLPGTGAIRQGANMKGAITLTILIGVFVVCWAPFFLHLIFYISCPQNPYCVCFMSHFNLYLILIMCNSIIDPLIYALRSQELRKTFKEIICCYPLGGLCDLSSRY
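System: U2OS-MC4R stable cell line; Technique: Eu-cAMP/anti-cAMP TR-FRET, emission 671 nm; Repeats: single well per compound; Also added: Melanotan II; Dosing: one concentration, 6.5 µM nominal; Schedule: 30-min compound, 1-h challenge, 1-h detection, room temperature.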
T cell modulator: modulators of CD8 T cell-vesicle binding, primary screen, mouse 2C CD8+ T cells, flow cytometry. 2C CD8+ T cell-vesicle binding; active compounds read low. response (vesicle binding), % at 7 µM. hit rate 0.068% among 330,000;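 active means response, share of CD8 T cells binding vesicles, and their 90th percentile fluorescence all below set limits, cut at about 80% in these data, passing the limit was not always enough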;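 further: values below 100% mean blocked vesicle binding to the CD8+ T cells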
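Benchmarks: naked versus QL9-loaded vesicles / Assay system: purified 2C TCR transgenic mouse naive CD8+ T cells / Technique: high-throughput flow cytometry with anti-B7-1 and anti-CD8 staining / Timing: Cell–vesicle co-incubation 1.5 h at 37 °C, staining 20 min on ice / Read-out: percent CD8+ FL2 mean versus row control / Probe or stimulus: QL9-loaded Drosophila micro-vesicles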
Exocytosis inh: LAMP-1 surface exposure blockers, TALL-104 cells – cell-based, flow cytometry, MLPCN library, primary screen; TALL-104 LAMP-1 surface exposure; cells stimulated with thapsigargin and PMA; inhibition, % at 10 µM; hit rate 0.66% among 360,000;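 active means inhibition above about 55%, limit read from the data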
MC4R ag barr: MC4R agonists recruiting beta-arrestin, primary screen, cell-based, luminescence, agonist arm of biased-ligand search; hit rate 0.98% among 360,000; U2OS MC4R beta-arrestin complementation; percent of melanotan II response, DMSO zero; AID 540308, 2011; Melanocortin receptor 4 (Homo sapiens), P32245; activation, % at 8.9 µM;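 active means activation above a per-plate cutoff, the mean activation of sample wells on that plate plus 3 SD, cut at about 8% in these data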
EP2 antag: human EP2 receptor antagonists, primary screen, TR-FRET cAMP, C6 glioma cells; C6 glioma cells expressing human EP2; cells stimulated with saturating PGE2; inhibition, % at 25 µM; hit rate 0.52% among 260,000; AID 1422, 2008;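 active means percent inhibition above 40 after rounding to a whole number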;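 further: rat C6 glioma host cells with rolipram phosphodiesterase inhibitor present; the protocol text gives 20 µM as final concentration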
U2OS cAMP counter: nonselective cAMP signaling inhibitors, parental cells, counter-screen for MC4R biased antagonist project, cell-based, TR-FRET, U2OS, forskolin, triplicate. shares compounds with MC4R antag cAMP. LANCE TR-FRET. inhibition, % at 6.5 µM. hit rate 26% among 1,600;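 active means mean inhibition over triplicates above the low-control well mean plus 3 SD, set per campaign, cut at about 13% in these data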;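 further: signal is single emission at 671 nm which falls as cellular cAMP rises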
MC4R antag conf: MC4R cAMP antagonists, retest, confirmation, cell-based, TR-FRET; shares compounds with MC4R antag cAMP; MC4R-expressing cells, MTII-stimulated cAMP; inhibition, % at 6.5 µM; hit rate 27% among 1,600; AID 602195, 2012; in the data active means inhibition above about 29%
Of the large screens only hits and unclear results are named; the others gave an inactive call (follow-up assays come after a bar, where shown).

O/N=C1\CCCCc2ccccc21	none
COc1ccc(C(=O)Nc2cnc(NC(=O)c3cccs3)cc2C)cc1	none (no result: EP2 mod, EP2 antag)
CCOc1ccccc1/C=N/Nc1nc(C)cc(=O)[nH]1	none (no result: EP2 mod, EP2 antag)
CCOC(=O)C1CCCN(C(=O)c2ccc(CNc3c(N4CCC(C)CC4)c(=O)c3=O)cc2)C1 (stereo not drawn)	none
COc1cccc2[nH]c3c(N4CCC(C(N)=O)CC4)ncnc3c12	none
CCOC(=O)C(C)CC(C)C(=O)N1CCOCCOCCN(C(=O)C(C)CC(C)C(=O)OCC)CCOCC1 (stereo not drawn)	none
Cc1ccc(C(=O)CSc2nc3c([nH]2)c(=O)n(C)c(=O)n3C)cc1	none
Cc1ccc(C(=O)O)cc1NC(=S)NC(=O)Cc1ccccc1	none
CCn1c(C)nc([N+](=O)[O-])c1C(=O)O	none
CC1(C)CC(n2c(=S)[nH]c3ccccc3c2=O)CCO1 (stereo not drawn)	none (no result: EP2 antag)
C[C@H](O)C#Cc1ccc2c(c1)O[C@@H](CN(C)Cc1ccc(-c3ccccc3)cc1)[C@H](C)CN([C@@H](C)CO)S2(=O)=O	MC4R antag cAMP 39 (no result: EP2 mod, T cell modulator, EP2 antag) | U2OS cAMP counter inactive | MC4R antag conf 29
CC(C)NS(=O)(=O)c1ccc(CCC(=O)N2CCC(C(N)=O)CC2)cc1	MC4R antag cAMP 31 | U2OS cAMP counter inactive | MC4R antag conf inactive
CC(SCc1ccccc1)C(=O)NN=C1CCN(C)CC1 (stereo not drawn)	none
COc1ccccc1CNC(=O)C1CCN(S(=O)(=O)c2c(C)noc2C)CC1	none
COC(=O)CSc1nnc(-c2ccc(NS(=O)(=O)c3ccccc3)cc2)o1	MC4R antag cAMP 68 | U2OS cAMP counter inactive | MC4R antag conf 37
Cc1ccc(C(=O)N2CCc3ccccc32)cc1NC(=O)c1ccco1	none
c1ccc2c(c1)Cn1nc(Cc3nc4c(s3)CCCC4)nc1-2	none
CC1=NNC(=O)/C1=C\c1cn(-c2ccccc2)nc1-c1cccs1	MC4R antag cAMP 47 | U2OS cAMP counter 22 | MC4R antag conf 44
COCCn1c(C)cc(C(=O)COC(=O)c2ccc3c(c2)NC(=O)CS3)c1C	none
CNC(=O)C(C)c1ncc(C(F)(F)F)cc1Cl (stereo not drawn)	MC4R antag cAMP 31 | U2OS cAMP counter inactive | MC4R antag conf inactive
CC(=O)CN1C(=O)NC(c2ccccc2)(c2ccccc2)C1=O	none (no result: EP2 mod, EP2 antag)
O=C(O)c1cc(-c2ccc(Cl)s2)nc2ccccc12	MC4R antag cAMP 34 | U2OS cAMP counter inactive | MC4R antag conf inactive
COc1ccc(-n2nc3c(c2NC(=O)C2CC2)CS(=O)C3)cc1 (stereo not drawn)	none (no result: EP2 antag)
Cc1ccc(C2Nc3ccccc3C(=O)N2CCCN2CCOCC2)cc1 (stereo not drawn)	none
Cn1c(Cn2c(=O)sc3ccccc32)nnc1SCC(=O)NC1CCCC1	none
CC(C)=CC(=O)N1CCC(n2nccc2NC(=O)CCc2ccccc2)CC1	MC4R antag cAMP 35 (no result: EP2 mod, EP2 antag) | U2OS cAMP counter inactive | MC4R antag conf inactive
Cc1ccc(S(=O)(=O)n2cnc3ccccc32)cc1[N+](=O)[O-]	MC4R antag cAMP 29 (no result: EP2 mod, EP2 antag) | U2OS cAMP counter inactive | MC4R antag conf inactive
O=C(COC(=O)C1CCCCC1)NCCc1ccccc1	none (no result: T cell modulator)
Cc1cc(C)c(S(=O)(=O)c2ccccc2)c(OC(=O)c2c(F)cccc2F)n1	none
Cc1ccc(S(=O)(=O)NC2CCCc3ccccc32)cc1C (stereo not drawn)	MC4R antag cAMP 31 | U2OS cAMP counter inactive | MC4R antag conf inactive
COc1ccc(-n2c(CN3CCN(c4ccccn4)CC3)nc3ccc([N+](=O)[O-])cc3c2=O)c(OC)c1	MC4R antag cAMP 38 | U2OS cAMP counter inactive | MC4R antag conf inactive
O=C(CSc1ncn[nH]1)NN(c1ccccc1)c1ccccc1	none
CCOC(=O)C(C)(C)NS(=O)(=O)c1ccc(Cl)c([N+](=O)[O-])c1	MC4R antag cAMP 40 | U2OS cAMP counter 21 | MC4R antag conf 35
N#Cc1cc2c(nc1SCC(=O)Nc1nccs1)CCCCC2	MC4R antag cAMP 39.2 | U2OS cAMP counter inactive | MC4R antag conf inactive
CCCCCCc1nnc(NC(=O)OCC)s1	none
O=C1c2oc3ccccc3c(=O)c2C(c2cccc(F)c2)N1CCCO (stereo not drawn)	none
O=C(Nc1cc(Cl)ncn1)c1ccccc1	MC4R antag cAMP 30 (no result: EP2 mod, EP2 antag) | U2OS cAMP counter 17 | MC4R antag conf 38
COc1ccc(N(CC(=O)NCc2ccc3c(c2)OCO3)S(C)(=O)=O)cc1Cl	none (no result: MC4R antag cAMP, T cell modulator, Exocytosis inh, MC4R ag barr)
COc1cc(CC(=O)OCC(=O)Nc2sccc2C(N)=O)cc(OC)c1OC	none
CN(C)c1nc(Oc2ccc(/C=N/O)cc2)nc(N(C)C)n1	none
CCOC(=O)C1(Cc2cccc(OC)c2)CCN(Cc2cccc(O)c2)CC1	none
C=CC[C@@H](CC(=O)N(CCO)Cc1ccccc1)C(=O)N[C@H](COC(=O)[C@@H](CC=C)Cc1ccc(F)cc1)Cc1c[nH]c2ccccc12	MC4R antag cAMP 29 (no result: EP2 mod, EP2 antag) | U2OS cAMP counter inactive | MC4R antag conf inactive
Cc1cc(C)nc(Nc2n[nH]c(COc3ccccc3)n2)n1	none
Cc1nc(N2CCC(C)CC2)c2c(C)c(C(=O)Nc3ccccc3C(F)(F)F)sc2n1	MC4R antag cAMP 29.7 | U2OS cAMP counter inactive | MC4R antag conf inactive
O=C(CNc1ccc(F)cc1)N/N=C1\CCCc2ccccc21	MC4R antag cAMP 30 | U2OS cAMP counter inactive | MC4R antag conf inactive
O=C(Nc1cc(S(=O)(=O)N2CCCCC2)ccc1Cl)c1ccccc1NS(=O)(=O)c1ccc(F)cc1	MC4R antag cAMP 31 | U2OS cAMP counter inactive | MC4R antag conf inactive
O=C(O)c1ccc(CSc2nnc(-c3ccccc3)n2-c2ccccc2)cc1	none
